In ChEMBL document CHEMBL3108692, “Potent Targeting of the STAT3 Protein in Brain Cancer Stem Cells: A Promising Route for Treating Glioblastoma” (ACS Med Chem Lett, 2013):
Activity calls are given as the source filed them. The calls are words filed in the database; no cut-off is given here.

Tests used:
[1] = molecular target: Epidermal growth factor receptor (Homo sapiens) (UniProt P00533); assay: Inhibition of EGFR in human 147EF cells after 6 hrs by Western blotting analysis; format: cell-based
Chain of Epidermal growth factor receptor (Homo sapiens) (P00533 whole entry): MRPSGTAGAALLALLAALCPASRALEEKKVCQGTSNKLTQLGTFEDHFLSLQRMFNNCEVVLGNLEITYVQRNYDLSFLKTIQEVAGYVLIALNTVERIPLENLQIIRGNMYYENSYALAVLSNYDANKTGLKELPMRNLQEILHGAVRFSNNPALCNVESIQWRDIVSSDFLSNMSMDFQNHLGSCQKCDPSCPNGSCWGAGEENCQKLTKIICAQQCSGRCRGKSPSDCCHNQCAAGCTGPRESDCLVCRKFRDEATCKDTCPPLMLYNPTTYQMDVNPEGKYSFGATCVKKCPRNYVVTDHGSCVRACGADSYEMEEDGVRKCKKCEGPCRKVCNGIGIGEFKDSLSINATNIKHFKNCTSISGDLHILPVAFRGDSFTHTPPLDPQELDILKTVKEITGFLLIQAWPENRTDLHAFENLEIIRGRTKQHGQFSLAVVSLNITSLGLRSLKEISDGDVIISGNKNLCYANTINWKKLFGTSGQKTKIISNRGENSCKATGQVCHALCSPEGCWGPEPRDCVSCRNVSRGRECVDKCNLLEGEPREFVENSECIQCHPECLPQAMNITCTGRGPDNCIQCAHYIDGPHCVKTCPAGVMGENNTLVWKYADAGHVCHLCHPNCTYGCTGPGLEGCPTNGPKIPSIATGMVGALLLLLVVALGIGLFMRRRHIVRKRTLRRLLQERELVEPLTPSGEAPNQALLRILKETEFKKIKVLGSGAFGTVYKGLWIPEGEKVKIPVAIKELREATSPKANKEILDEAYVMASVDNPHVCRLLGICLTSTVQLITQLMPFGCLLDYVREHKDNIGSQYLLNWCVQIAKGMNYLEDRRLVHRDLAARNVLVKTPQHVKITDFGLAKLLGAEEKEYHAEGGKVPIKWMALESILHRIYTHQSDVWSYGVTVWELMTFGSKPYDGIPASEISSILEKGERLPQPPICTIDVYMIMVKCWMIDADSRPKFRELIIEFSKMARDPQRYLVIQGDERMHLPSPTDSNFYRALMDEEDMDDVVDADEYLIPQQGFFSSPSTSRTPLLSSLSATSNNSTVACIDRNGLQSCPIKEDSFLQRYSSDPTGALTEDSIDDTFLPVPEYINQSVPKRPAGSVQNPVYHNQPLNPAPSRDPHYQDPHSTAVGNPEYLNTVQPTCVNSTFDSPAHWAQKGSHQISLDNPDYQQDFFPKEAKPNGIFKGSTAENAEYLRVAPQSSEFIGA

[2] = Cytotoxicity against HF2003 cells assessed as cell viability at 5 uM after 3 days by Alamar Blue assay; format: cell-based; settings: human, 72 h
Summary of the method: (§1)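 Normal human fetal astrocytes (healthy, non-tumor cells) were exposed to compounds at concentrations up to 5 μM, with viability as the cytotoxicity read-out.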

[3] = molecular target: Mitogen-activated protein kinase 3 (Homo sapiens) (UniProt P27361); assay: Inhibition of ERK1 (unknown origin) at 5 uM after 120 mins
Chain of Mitogen-activated protein kinase 3 (Homo sapiens) (P27361 whole entry): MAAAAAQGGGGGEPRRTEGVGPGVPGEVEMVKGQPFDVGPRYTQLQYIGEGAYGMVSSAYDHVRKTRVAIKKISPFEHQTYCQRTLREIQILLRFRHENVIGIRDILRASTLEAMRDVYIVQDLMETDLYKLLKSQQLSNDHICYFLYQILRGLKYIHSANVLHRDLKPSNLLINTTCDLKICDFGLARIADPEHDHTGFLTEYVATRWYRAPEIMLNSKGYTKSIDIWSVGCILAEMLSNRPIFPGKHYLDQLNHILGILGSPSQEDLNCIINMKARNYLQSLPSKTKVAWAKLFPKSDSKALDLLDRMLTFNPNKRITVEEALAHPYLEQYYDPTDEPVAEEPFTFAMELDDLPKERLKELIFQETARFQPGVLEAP

[4] = molecular target: Proto-oncogene tyrosine-protein kinase Src (Homo sapiens) (UniProt P12931); assay: Inhibition of c-Src (unknown origin) at 5 uM after 120 mins relative to control
Chain of Proto-oncogene tyrosine-protein kinase Src (Homo sapiens) (P12931 2-536 limits assumed): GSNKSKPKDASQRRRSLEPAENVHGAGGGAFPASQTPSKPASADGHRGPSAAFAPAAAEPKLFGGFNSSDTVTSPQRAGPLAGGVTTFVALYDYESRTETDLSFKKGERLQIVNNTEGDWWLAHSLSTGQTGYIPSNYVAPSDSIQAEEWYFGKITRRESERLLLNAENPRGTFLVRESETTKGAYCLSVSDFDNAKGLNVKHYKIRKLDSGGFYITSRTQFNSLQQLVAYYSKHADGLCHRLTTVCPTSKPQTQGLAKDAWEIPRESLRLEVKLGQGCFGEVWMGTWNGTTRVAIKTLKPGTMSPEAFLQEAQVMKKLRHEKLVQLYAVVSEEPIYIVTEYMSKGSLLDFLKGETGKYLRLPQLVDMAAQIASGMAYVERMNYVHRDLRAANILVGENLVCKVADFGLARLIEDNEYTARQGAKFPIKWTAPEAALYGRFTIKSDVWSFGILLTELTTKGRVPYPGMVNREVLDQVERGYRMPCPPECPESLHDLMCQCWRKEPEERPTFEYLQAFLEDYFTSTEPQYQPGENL

[5] = molecular target: RAC-alpha serine/threonine-protein kinase (Homo sapiens) (UniProt P31749); assay: Inhibition of AKT1 (unknown origin) at 5 uM after 120 mins
Chain of RAC-alpha serine/threonine-protein kinase (Homo sapiens) (P31749 whole entry): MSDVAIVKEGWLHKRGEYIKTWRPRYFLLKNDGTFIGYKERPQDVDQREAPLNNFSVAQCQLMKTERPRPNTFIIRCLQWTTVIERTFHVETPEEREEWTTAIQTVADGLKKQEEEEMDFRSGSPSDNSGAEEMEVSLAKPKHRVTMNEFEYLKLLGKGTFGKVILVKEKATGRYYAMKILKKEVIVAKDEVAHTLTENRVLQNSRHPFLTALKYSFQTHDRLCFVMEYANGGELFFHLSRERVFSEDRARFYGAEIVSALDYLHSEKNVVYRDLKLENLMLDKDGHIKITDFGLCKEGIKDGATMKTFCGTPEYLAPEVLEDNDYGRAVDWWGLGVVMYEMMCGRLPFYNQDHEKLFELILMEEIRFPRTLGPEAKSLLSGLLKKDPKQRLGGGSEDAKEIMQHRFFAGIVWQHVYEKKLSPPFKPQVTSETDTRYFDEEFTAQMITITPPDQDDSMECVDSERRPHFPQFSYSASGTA

[6] = molecular target: Tyrosine-protein kinase JAK1 (Homo sapiens) (UniProt P23458); assay: Inhibition of JAK1 (unknown origin) at 5 uM after 120 mins
Homo sapiens [7] = species: Homo sapiens; assay: Inhibition of AKT in human 147EF cells after 6 hrs by Western blotting analysis; format: cell-based
[8] = Cytotoxicity against HF2006 cells assessed as cell viability at 5 uM after 3 days by Alamar Blue assay; format: cell-based; settings: human, 72 h; summary of the method: as §1
[9] = molecular target: Tyrosine-protein kinase JAK2 (Homo sapiens) (UniProt O60674); assay: Inhibition of JAK2 (unknown origin) at 5 uM after 120 mins relative to control
Chain of Tyrosine-protein kinase JAK2 (Homo sapiens) (O60674 whole entry, the tested form may be a part): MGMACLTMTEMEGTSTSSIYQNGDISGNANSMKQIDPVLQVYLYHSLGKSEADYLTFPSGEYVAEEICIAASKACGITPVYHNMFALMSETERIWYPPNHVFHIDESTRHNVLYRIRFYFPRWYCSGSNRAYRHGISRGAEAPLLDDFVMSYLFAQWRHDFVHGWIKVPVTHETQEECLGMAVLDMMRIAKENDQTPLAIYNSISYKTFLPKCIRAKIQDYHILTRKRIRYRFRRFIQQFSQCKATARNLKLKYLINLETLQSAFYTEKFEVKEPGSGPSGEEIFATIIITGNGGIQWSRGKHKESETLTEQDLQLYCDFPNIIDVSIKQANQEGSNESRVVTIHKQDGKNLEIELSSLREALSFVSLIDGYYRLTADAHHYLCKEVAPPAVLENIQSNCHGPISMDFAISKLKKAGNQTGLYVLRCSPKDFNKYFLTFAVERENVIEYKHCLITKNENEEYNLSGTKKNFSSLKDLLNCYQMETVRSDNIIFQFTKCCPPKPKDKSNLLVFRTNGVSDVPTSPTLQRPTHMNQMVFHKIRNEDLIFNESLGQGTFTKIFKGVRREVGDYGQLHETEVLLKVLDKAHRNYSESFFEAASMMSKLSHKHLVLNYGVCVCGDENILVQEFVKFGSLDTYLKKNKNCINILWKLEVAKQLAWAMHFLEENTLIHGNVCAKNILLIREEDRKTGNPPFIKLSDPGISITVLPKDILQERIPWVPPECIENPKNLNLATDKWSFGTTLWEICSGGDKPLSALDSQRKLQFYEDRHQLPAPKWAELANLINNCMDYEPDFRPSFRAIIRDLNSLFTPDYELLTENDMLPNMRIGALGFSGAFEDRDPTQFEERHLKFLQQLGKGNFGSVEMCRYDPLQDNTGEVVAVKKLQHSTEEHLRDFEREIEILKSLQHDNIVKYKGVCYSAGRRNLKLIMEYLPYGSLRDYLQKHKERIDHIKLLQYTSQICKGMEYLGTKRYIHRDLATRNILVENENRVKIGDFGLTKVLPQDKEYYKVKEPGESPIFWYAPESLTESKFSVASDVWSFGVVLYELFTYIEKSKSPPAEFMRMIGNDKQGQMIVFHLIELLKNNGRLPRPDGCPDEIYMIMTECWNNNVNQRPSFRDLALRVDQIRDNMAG

[10] = molecular target: Proto-oncogene tyrosine-protein kinase Src (Homo sapiens) (UniProt P12931); assay: Inhibition of Src in human 147EF cells after 6 hrs by Western blotting analysis; format: cell-based
Homo sapiens [11] = species: Homo sapiens; assay: Inhibition of MAPK in human 147EF cells after 6 hrs by Western blotting analysis; format: cell-based
[12] = molecular target: Tyrosine-protein kinase JAK2 (Homo sapiens) (UniProt O60674); assay: Inhibition of JAK2 in human 147EF cells after 6 hrs by Western blotting analysis; format: cell-based
[13] = molecular target: T1, Signal transducer and activator of transcription 3 (Homo sapiens, UniProt P40763); assay: Competitive binding affinity to STAT3 SH2 domain (unknown origin) assessed as inhibition of interaction with FAMpYLPQTV after 15 to 30 mins by fluorescent polarization assay
T1 sequence (P40763 whole entry, the tested form may be a part): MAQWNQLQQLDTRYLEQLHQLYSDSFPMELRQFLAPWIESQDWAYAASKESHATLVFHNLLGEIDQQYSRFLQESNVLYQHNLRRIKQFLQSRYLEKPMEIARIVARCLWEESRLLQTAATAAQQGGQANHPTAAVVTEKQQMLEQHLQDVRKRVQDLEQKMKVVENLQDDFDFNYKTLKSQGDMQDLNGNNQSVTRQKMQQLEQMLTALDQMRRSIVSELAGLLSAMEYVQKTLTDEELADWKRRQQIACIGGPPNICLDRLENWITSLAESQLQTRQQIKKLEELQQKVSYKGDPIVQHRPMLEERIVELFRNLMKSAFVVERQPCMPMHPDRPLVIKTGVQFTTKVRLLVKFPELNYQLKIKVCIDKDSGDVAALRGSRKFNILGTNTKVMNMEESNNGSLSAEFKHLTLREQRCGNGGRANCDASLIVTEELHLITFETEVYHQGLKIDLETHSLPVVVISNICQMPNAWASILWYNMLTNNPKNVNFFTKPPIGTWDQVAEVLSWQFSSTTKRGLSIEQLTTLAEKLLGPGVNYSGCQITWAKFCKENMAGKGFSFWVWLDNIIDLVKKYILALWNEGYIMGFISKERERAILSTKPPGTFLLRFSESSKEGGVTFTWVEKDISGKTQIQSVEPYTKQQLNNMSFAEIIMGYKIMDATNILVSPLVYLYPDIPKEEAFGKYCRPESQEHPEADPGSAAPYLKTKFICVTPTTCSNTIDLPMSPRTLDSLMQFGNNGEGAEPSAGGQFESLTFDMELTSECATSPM

[14] = Cytotoxicity against human 84EF cells assessed as cell viability after 3 days by Alamar Blue assay; settings: 72 h
[15] = Cytotoxicity against human 25EF cells assessed as cell viability after 3 days by Alamar Blue assay; settings: 72 h
[16] = Cytotoxicity against human 67EF cells assessed as cell viability after 3 days by Alamar Blue assay; settings: 72 h
[17] = Cytotoxicity against human 30M cells assessed as cell viability after 3 days by Alamar Blue assay; settings: 72 h
cells = settings: Homo sapiens, 72 h
[18] = Cytotoxicity against human 73EF cells assessed as cell viability after 3 days by Alamar Blue assay; settings: 72 h
[19] = Cytotoxicity against human 30M cells assessed as cell viability after 8 days by Alamar Blue assay; format: functional, cell-based; settings: 192 h
[20] = Cytotoxicity against human 73M cells assessed as cell viability after 8 days by Alamar Blue assay; format: functional, cell-based; settings: 192 h
[21] = molecular target: T1, Signal transducer and activator of transcription 3; assay: Inhibition of STAT3 phosphorylation at Y705 in human 147EF cells at 0.1 to 1 uM after 3 hrs by Western blotting analysis; format: cell-based
Homo sapiens [22] = species: Homo sapiens; assay: Inhibition of AKT phosphorylation in human 147EF cells at 0.1 to 1 uM after 3 hrs by Western blotting analysis; format: cell-based
Homo sapiens [23] = species: Homo sapiens; assay: Induction of apoptosis in human 147EF cells assessed as PARP cleavage at 0.1 to 1 uM after 3 hrs by Western blotting analysis; format: functional, cell-based

Structure (SMILES)	inhibition [1]	Activity [2]	inhibition [3]	inhibition [4] [%]	inhibition [5]	inhibition [6]	inhibition (Homo sapiens [7])	Activity [8]	inhibition [9] [%]	inhibition [10]	inhibition (Homo sapiens [11])	inhibition [12]	inhibition [13]	IC50 [17] [µM]	also measured
CN(CC(=O)N(Cc1ccc(C2CCCCC2)cc1)c1ccc(C(=O)NO)cc1)S(=O)(=O)c1c(F)c(F)c(F)c(F)c1F	inactive	Non-toxic	inactive	50	inactive	inactive	inactive	Non-toxic	50	inactive	inactive	inactive			
CC(=O)Oc1cc(N(Cc2ccc(C3CCCCC3)cc2)C(=O)CN(C)S(=O)(=O)c2c(F)c(F)c(F)c(F)c2F)ccc1C(=O)O	inactive	Non-toxic	inactive	50	inactive	inactive	inactive	Non-toxic	50	inactive	inactive	inactive	inactive	0.1	IC50 [14]: 0.332 µM; IC50 [15]: 1.15 µM; IC50 [16]: 0.435 µM; IC50 (cells): 0.273 µM; IC50 [18]: 1.07 µM
CCOC(=O)c1ccc(N(Cc2ccc(C3CCCCC3)cc2)C(=O)CN(C)S(=O)(=O)c2c(F)c(F)c(F)c(F)c2F)cc1													inactive		
C[C@H](NC(=O)/C(C#N)=C/c1cccc(Br)n1)c1ccccc1 [WP 1066]															IC50 [19]: 1.8 µM; IC50 [20]: 2.1 µM
COC(=O)c1ccc(N(Cc2ccc(C3CCCCC3)cc2)C(=O)CN(C)S(=O)(=O)c2c(F)c(F)c(F)c(F)c2F)cc1													inactive		
CN(CC(=O)N(Cc1ccc(C2CCCCC2)cc1)c1ccc(C(=O)O)c(O)c1)S(=O)(=O)c1c(F)c(F)c(F)c(F)c1F														2	inhibition [21]: Active; inhibition (Homo sapiens [22]): Active; Activity (Homo sapiens [23]): Active
